≈ marks a conversion by molar mass, not a printed value. Calls of active or inactive are those of the source. The rule behind the calls is not given here.
How the values were obtained:
[1] = system: SF-268; assay: Growth inhibition of human SF268 cells; format: functional
Summary of the method: (§1)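 Human cancer cell line panel: pancreas (BXPC-3), breast (MCF-7), CNS (SF-268), non-small-cell lung (NCI-H460), colon (KM20L2) and prostate (DU-145). Growth inhibition is reported as GI50 in µg/mL.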

[2] = system: Escherichia coli; assay: Antimicrobial activity against Escherichia coli up to 64 ug/mL by broth microdilution susceptibility assay; format: functional, organism-based
[3] = system: Neisseria gonorrhoeae; assay: Antimicrobial activity against Neisseria gonorrhoeae up to 64 ug/mL by broth microdilution susceptibility assay; format: functional, organism-based
[4] = system: Micrococcus luteus; assay: Antimicrobial activity against Micrococcus luteus up to 64 ug/mL by broth microdilution susceptibility assay; format: functional, organism-based
[5] = system: Staphylococcus aureus; assay: Antimicrobial activity against Staphylococcus aureus up to 64 ug/mL by broth microdilution susceptibility assay; format: functional, organism-based
[6] = system: DU-145; assay: Growth inhibition of human DU145 cells; format: functional; summary of the method: as §1
[7] = system: Stenotrophomonas maltophilia; assay: Antimicrobial activity against Stenotrophomonas maltophilia up to 64 ug/mL by broth microdilution susceptibility assay; format: functional, organism-based
[8] = system: NCI-H460; assay: Growth inhibition of human NCI-H460 cells; format: functional; summary of the method: as §1
[9] = system: Enterobacter cloacae; assay: Antimicrobial activity against Enterobacter cloacae up to 64 ug/mL by broth microdilution susceptibility assay; format: functional, organism-based
[10] = system: KM-20L2; assay: Growth inhibition of human KM20L2 cells; format: functional; summary of the method: as §1
[11] = system: Streptococcus pneumoniae; assay: Antimicrobial activity against Streptococcus pneumoniae up to 64 ug/mL by broth microdilution susceptibility assay; format: functional, organism-based
[12] = system: Cryptococcus neoformans; assay: Antimicrobial activity against Cryptococcus neoformans up to 64 ug/mL by broth microdilution susceptibility assay; format: functional, organism-based
[13] = system: MCF7; assay: Growth inhibition of human MCF7 cells; format: functional; summary of the method: as §1
[14] = system: BXPC-3; assay: Growth inhibition of human BxPC3 cells; format: functional; summary of the method: as §1
[15] = system: Enterococcus faecalis; assay: Antimicrobial activity against Enterococcus faecalis up to 64 ug/mL by broth microdilution susceptibility assay; format: functional, organism-based
[16] = system: Candida albicans; assay: Antimicrobial activity against Candida albicans up to 64 ug/mL by broth microdilution susceptibility assay; format: functional, organism-based

GI50 [6] | GI50 [8] | GI50 [13] | GI50 [14] | SMILES | GI50 [1] | Activity [2] | Activity [3] | Activity [4] | Activity [5] | Activity [7] | Activity [9] | GI50 [10] | Activity [11] | Activity [12] | Activity [15] | Activity [16]
4 µg/mL (≈ 16.6 µM) | 9.8 µg/mL (≈ 40.8 µM) | 3.9 µg/mL (≈ 16.2 µM) | 6.2 µg/mL (≈ 25.8 µM) | CC(C)Cc1ncc(-c2c[nH]c3ccccc23)o1 [LABRADORIN 1] | 5.1 µg/mL (≈ 21.2 µM) | inactive | inactive | inactive | inactive | inactive | inactive | 3.5 µg/mL (≈ 14.6 µM) | inactive | inactive | inactive | inactive
11.4 µg/mL (≈ 44.8 µM) | 9.6 µg/mL (≈ 37.7 µM) | 27.4 µg/mL (≈ 108 µM) | 9.6 µg/mL (≈ 37.7 µM) | CCCCCc1ncc(-c2c[nH]c3ccccc23)o1 [LABRADORIN 2] | 58.8 µg/mL (≈ 231 µM) | inactive | inactive | inactive | inactive | inactive | inactive | 9.7 µg/mL (≈ 38.1 µM) | inactive | inactive | inactive | inactive

Reference: ChEMBL document CHEMBL1150154, “Isolation of labradorins 1 and 2 from Pseudomonas syringae pv. coronafaciens” (2002)
